pIC50: −log10 of the molar value.
Assays:
HCV NS3 protease = HCV NS3 protease (Hepatitis C virus, UniProt P27958); test: Anti-HCV NS3 protease assay; assay type: biochemical; details: SNPs of total extract and petroleum ether fraction, controls (Table 2)
HCV NS3 helicase = HCV NS3 helicase (Hepatitis C virus genotype 1a, UniProt P27958); test: Anti-HCV NS3 helicase assay; assay type: biochemical
In short: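 Test samples were dissolved in DMSO; thioflavin S or 0.8% DMSO served as controls. ATP was added from a 5 mM solution. Fluorescence was read at t0 and after 1 h at 25°C. Ratio_RFU = RFU_t60/RFU_t0, and percent inhibition was calculated.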

Sequence of HCV NS3 helicase (P27958 1192-1657 limits assumed): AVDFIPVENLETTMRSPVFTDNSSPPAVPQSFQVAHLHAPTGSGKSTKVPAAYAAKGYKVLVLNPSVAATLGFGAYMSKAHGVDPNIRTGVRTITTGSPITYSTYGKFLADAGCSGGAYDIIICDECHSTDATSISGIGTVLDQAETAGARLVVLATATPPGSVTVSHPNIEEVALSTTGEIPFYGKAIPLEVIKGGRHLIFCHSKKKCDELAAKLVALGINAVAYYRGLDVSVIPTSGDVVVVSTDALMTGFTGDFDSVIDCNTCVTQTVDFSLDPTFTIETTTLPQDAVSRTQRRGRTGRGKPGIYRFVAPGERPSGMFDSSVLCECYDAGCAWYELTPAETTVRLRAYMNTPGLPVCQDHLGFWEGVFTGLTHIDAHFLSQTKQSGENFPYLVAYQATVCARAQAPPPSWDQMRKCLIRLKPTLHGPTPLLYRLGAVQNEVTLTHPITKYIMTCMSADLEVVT
Sequence of HCV NS3 protease (P27958 1027-1657): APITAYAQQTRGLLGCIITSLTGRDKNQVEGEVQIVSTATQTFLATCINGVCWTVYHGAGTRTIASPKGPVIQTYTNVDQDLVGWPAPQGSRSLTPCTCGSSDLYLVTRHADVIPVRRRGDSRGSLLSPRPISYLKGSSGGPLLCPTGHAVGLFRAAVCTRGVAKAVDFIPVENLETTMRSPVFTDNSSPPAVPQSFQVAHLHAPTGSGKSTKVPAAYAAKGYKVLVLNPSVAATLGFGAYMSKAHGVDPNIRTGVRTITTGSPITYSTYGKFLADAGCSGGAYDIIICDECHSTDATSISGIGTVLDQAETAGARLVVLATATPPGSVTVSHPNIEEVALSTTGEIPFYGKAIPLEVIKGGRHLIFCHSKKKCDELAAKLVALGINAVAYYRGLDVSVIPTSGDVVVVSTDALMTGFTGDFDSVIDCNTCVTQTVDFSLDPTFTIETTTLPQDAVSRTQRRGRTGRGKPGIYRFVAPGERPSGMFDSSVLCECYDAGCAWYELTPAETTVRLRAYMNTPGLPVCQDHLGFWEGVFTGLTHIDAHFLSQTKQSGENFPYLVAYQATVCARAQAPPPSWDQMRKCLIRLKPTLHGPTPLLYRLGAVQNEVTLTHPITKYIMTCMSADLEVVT

SMILES | IC50 NS3 Protease (HCV NS3 protease) | IC50 NS3 Helicase (HCV NS3 helicase; SNPs of total extract and petroleum ether fraction, controls (Table 2)) | pIC50 (HCV NS3 helicase)
O=[N+]([O-])[O-].[Ag+] [AgNO3] | 52.67 ± 0.33 µg/mL | 77.72 ± 4.57 µg/mL | –
NC(=O)c1ncn([C@@H]2O[C@H](CO)[C@@H](O)[C@H]2O)n1 [Ribavirin] | – | – | 4.72
